Screens deposited in PubChem by The Scripps Research Institute Molecular Screening Center.
TRPN1 ag: activates the zebrafish TRPN1 channel | AID 1424 | 220,000 tested, 0.18% active | activation, % at 3 µM | HEK293 zebrafish TRPN1-YFP, Fluo-8 calcium fluorescence; 100% = response to 87 µM carbachol;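 active means activation above its plate's cutoff, the mean activation of test wells on that plate plus 3 SD, cut at about 19% in these data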;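 further: 0% = DMSO alone and 100% = 87 µM carbachol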
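Assay system: Zebrafish TRPN1-YFP in HEK293 cells | Incubation: Dye loading 1 h at 37 °C, then 30 min room temperature | Measured by: Kinetic Fluo-8 fluorescence, ex 470-495, em 515-575 nm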
TRPML3 ag: human mucolipin-3 channel agonism; Q8TDD5; HEK293 TRPML3-YFP, Fluo-8 calcium fluorescence; 100% = the carbachol control signal; activation, % at 3 µM; 220,000 tested, 0.29% active; AID 1448;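 active means activation above its plate's cutoff, the mean activation of the plate's test wells plus 3 SD, cut at about 12% in these data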;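 further: 0% = DMSO only wells and 100% = carbachol wells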
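Test system – HEK293 line with stable expression of human TRPML3-YFP channel · Control set – carbachol 87 µM final as high control (100%), DMSO as low control (0%) · Signal – Fluo-8 calcium dye fluorescence, ex 470-495, em 515-575 nm · Incubation – 1-h 37 °C dye load, 5-s basal, 120-s post-compound reads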
V1R ag counter: counter-screen for oxytocin receptor agonists: human V1a receptor agonists; 320,000 tested, 0.25% active; AID 2797; activation, % at 3 µM; CHO-V1R cells, Fluo-8 calcium fluorescence, agonist mode; 0% DMSO, 100% 3 nM vasopressin;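 active means activation above the mean activation of all tested compounds plus 3 SD, per screening run, cut at about 20% in these data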;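 further: signal is peak over basal fluorescence ratio across a 100 second FLIPR read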
Target sequence (P37288 whole entry, looked up): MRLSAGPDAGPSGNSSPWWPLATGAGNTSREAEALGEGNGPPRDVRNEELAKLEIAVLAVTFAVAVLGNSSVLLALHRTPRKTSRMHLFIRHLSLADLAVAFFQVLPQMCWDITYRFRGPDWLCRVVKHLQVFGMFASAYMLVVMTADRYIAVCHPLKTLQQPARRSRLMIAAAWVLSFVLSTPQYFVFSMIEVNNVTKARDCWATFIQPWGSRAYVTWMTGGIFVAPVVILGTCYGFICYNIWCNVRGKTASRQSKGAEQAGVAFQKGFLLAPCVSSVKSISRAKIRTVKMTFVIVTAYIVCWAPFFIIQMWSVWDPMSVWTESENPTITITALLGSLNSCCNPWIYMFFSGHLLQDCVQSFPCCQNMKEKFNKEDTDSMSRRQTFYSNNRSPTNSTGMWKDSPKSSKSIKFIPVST
OXTR potentiator: potentiates the human oxytocin receptor response | CHO-OTR cells, Fluo-8 calcium fluorescence, potentiator mode; 0% = oxytocin EC15, 100% = EC100 | P30559 | activation, % at 3 µM | AID 2445 | 320,000 tested, 0.061% active;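 active means activation above that plate's cutoff, the mean activation of tested compounds plus 3 SD, cut at about 6.6% in these data, passing the limit was not always enough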;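 further: 100% uses oxytocin at 75 nM as the full agonist control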
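Assay system: CHO cell line stably expressing human OTR | Also added: Oxytocin at about EC15, sub-maximal agonist stimulus | Times: Compound 6 min at room temperature before oxytocin, 100 s read | Measured by: Fluo-8 intracellular calcium fluorescence, ex 470-495, em 515-575 nm | Controls: EC15 oxytocin alone as 0%, 75 nM oxytocin as 100%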
OXTR agonist: agonists of human oxytocin receptor; CHO-OTR cells, Fluo-8 calcium fluorescence; normalized: DMSO 0%, oxytocin 100%; activation, % at 3 µM; 320,000 tested, 0.32% active; AID 2435;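 active means activation above the mean of all tested compounds plus 3 SD, cutoff set per screening run, cut at about 20% in these data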;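 further: peak over basal fluorescence ratio from a 100 s FLIPR kinetic read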
OXTR pot confirm: confirmation of human oxytocin receptor potentiators; shares compounds with OXTR potentiator; CHO-OTR cells, Fluo-8 calcium fluorescence, potentiation; scaled from low-dose to maximal oxytocin; activation, % at 3 µM; 180 tested, under 10 active;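 active means mean percent activation over triplicates above a cutoff set from solvent-only control plates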;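 further: compounds tested in the presence of an EC15 dose of oxytocin; 0% = EC15 oxytocin with DMSO and 100% = EC100 oxytocin with DMSO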
Starred values were filed as active, the others as inactive; nt = not tested or not shown. Sampled rows, rich in hits. Any-hit rate of the full collection: about 0.55%.

SMILES	TRPN1 ag	TRPML3 ag	V1R ag counter	OXTR potentiator	OXTR agonist	OXTR pot confirm
CCN(CC(=O)Nc1ccc2c(c1)OCCO2)S(=O)(=O)c1ccc(F)cc1	nt	nt	2.7	-6.4	1.6	nt
Cc1onc(-c2ccccc2)c1C(=O)NCc1ccco1	0.0	0.2	1.0	-7.1	-0.5	nt
CN(CC(=O)NCc1ccncc1)S(=O)(=O)c1ccc(F)cc1	0.4	0.6	1.1	11.8*	0.2	-3.7
O=C(O)c1ccc2c(c1)C(=O)N(Cc1ccc3c(c1)OCO3)C2=O	1.0	0.4	0.0	11.1*	0.2	-5.0
COc1ccc(CCNC(=O)CCC(=O)N2CCOc3ccc(Cl)cc32)cc1OC	nt	nt	0.1	-3.8	-1.1	nt
Cc1c(C(=O)O)sc2nc(-c3cccs3)cc(C(F)(F)F)c12	nt	nt	0.2	-9.7	-0.2	nt
O=C(COC(=O)C1(c2ccc(F)cc2)CCCC1)N1CCc2ccccc21	-0.1	-0.3	5.5	-11.9	4.7	nt
Cc1ccc(C)c(S(=O)(=O)Nc2ccc(C(=O)N3CCCCC3)cc2)c1	nt	nt	3.6	-9.0	1.5	nt
CCOc1ccc(NS(=O)(=O)c2ccc(C(=O)NCC(C)(C)N3CCOCC3)cc2)cc1	nt	nt	8.1	-4.2	7.3	nt
COc1cc(NC(=O)C2CCCN2S(=O)(=O)c2ccc3c(c2)CC(C)N3C(C)=O)cc(OC)c1 (configuration not stated)	nt	nt	1.6	-7.4	1.4	nt
O=C(NCc1ccccn1)c1ccc(Cl)c(S(=O)(=O)Nc2ccccc2C(=O)NCc2ccccn2)c1	0.2	0.1	0.6	13.7*	-1.6	-5.5
O=C(O)c1cccc(NS(=O)(=O)c2cccc3nsnc23)c1	-0.3	0.6	-0.6	10.0*	1.1	-2.5
CC[n+]1c(/C=C(\C)OC)sc2ccccc21	-1.6	0.6	nt	nt	nt	nt
COc1ccc(N2CCN(C(=O)COC(=O)CCOc3ccc(C(C)(C)C)cc3)CC2)cc1	nt	nt	2.8	-10.8	2.8	nt
O=C(CSc1nc(=O)n(CCN2CCOCC2)c2c1CCCC2)Nc1cccc([N+](=O)[O-])c1	nt	nt	-0.2	-8.1	1.0	nt
COc1cccc(/C=C/C(=O)OCC(=O)NCCc2ccccc2)c1	-1.3	0.2	-0.7	-16.9	-1.0	nt
Cc1nnc2c3ccccc3c(-c3ccc(O)cc3)nn12	0.0	0.4	2.7	-6.3	1.4	nt
CCOC(=O)c1c(C)[nH]c(C(=O)CN2C(=O)NC3(CCCC3)C2=O)c1C	2.3	1.3	0.4	6.3*	1.2	-6.6
CC(=C/c1ccco1)/C=N/NC(=O)c1nnn(-c2nonc2N)c1CN(C)C	-0.1	0.5	0.1	-2.5	-0.1	nt
C[C@H](CO)N1C[C@H](C)[C@@H](CN(C)S(=O)(=O)c2cccs2)Oc2ccc(NC(=O)Nc3ccccc3)cc2C1=O	nt	nt	2.9	14.9*	2.6	-6.8
COCCCN1CC(=O)N2C(c3ccccc3)c3[nH]c4ccccc4c3C[C@H]2C1=O (some centres not stated)	nt	nt	1.0	8.7*	0.4	-5.5
COc1ccc(C(=O)NNC(=O)c2ccc(F)c(S(=O)(=O)N3CCOCC3)c2)cc1	nt	nt	0.7	13.7*	1.5	-5.1
CCN1C(=O)N(CC)c2cccc3cccc1c23	nt	nt	-1.4	11.4*	-2.3	-3.7
Nc1c(C=C2C=CC(=O)C=C2)c(=O)nc2sc(CC(=O)N3CCOCC3)nn12	nt	nt	1.1	-3.5	0.1	nt
c1ccc(-c2noc(CSc3nc4ccccc4o3)n2)cc1	-1.0	-0.3	-1.5	12.7*	-1.1	-5.8
SMILES	TRPN1 ag	TRPML3 ag	V1R ag counter	OXTR potentiator	OXTR agonist	OXTR pot confirm
Cc1[nH]c(=O)[nH]c(=O)c1S(=O)(=O)NCC12CC3CC(CC(C3)C1)C2	-1.1	1.2	0.6	11.0*	2.4	-5.2
O=C(CSc1cccs1)Nc1ccc(Cl)cc1	0.3	-0.1	-1.6	-1.0	-2.6	nt
O=C(O)c1cccc(-n2c(/C=C/c3ccccc3)nc3ccccc3c2=O)c1	nt	nt	0.8	-9.8	0.4	nt
Cc1ccc(N(CCC#N)C(=O)COC(=O)c2cc(C)oc2C)cc1	nt	nt	0.7	1.8	3.6	nt
COC(=O)c1c(C)noc1-c1snnc1C	0.7	2.4	-0.4	10.7*	0.9	-7.0
O=C(NC(Cc1cccc(F)c1)C(=O)O)C1CCCCC1 (configuration not stated)	nt	nt	0.6	8.1*	0.6	-10.1
Fc1ccc2c(-c3cccc(C(F)(F)F)c3)c(-c3ccccc3)ncc2c1	nt	nt	1.2	9.4*	0.4	-8.3
CCOc1ccc(NC(=O)c2ccc3c(c2)N(Cc2ccc(F)cc2)C(=O)CS3=O)cc1 (configuration not stated)	2.1	-0.3	-0.8	12.4*	-0.6	-2.6
C[C@H](CO)N1C[C@H](C)[C@@H](CN(C)C(=O)Nc2ccc(C(F)(F)F)cc2)Oc2c(cccc2N(C)C)C1=O	nt	nt	0.1	12.1*	-0.5	0.0
CN(c1ccccc1C(=O)Nc1ccc(S(=O)(=O)N2CCCCC2)cc1)S(C)(=O)=O	1.8	0.0	0.3	10.9*	0.6	-7.9
COCCCN1C(=O)c2ccc(C(=O)N3CCN(c4ccccc4OC)CC3)cc2C1=O	nt	nt	0.4	1.8	0.2	nt
Cc1sc(NC(=O)CSc2nnc(COc3ccccc3)n2C)c(C#N)c1C	-1.3	0.4	3.5	-13.6	-0.2	nt
CCOC(=O)c1c(C)[nH]c(C)c1C(=O)CN1C(=O)NC2(CCCCCC2)C1=O	nt	nt	-0.9	3.0	-1.7	nt
CCOC(=O)C1=C(C)Nc2nc(SCC(=O)OC)nn2C1c1cc(F)cc(F)c1 (configuration not stated)	0.1	1.0	-0.7	10.8*	-2.1	-13.5
O=C(Cc1ccc(Cl)cc1)Nc1cc(S(=O)(=O)N2CCOCC2)ccc1N1CCCC1	-2.0	0.1	-0.4	-15.2	-1.9	nt
NC(=O)c1ccc(NC(=O)CCN=C2NS(=O)(=O)c3ccccc32)cc1	nt	nt	1.6	-8.2	-0.3	nt
C=CCn1c(N2CCCC2)nc2c1c(=O)[nH]c(=O)n2C	-0.1	-0.6	-0.6	10.6*	0.4	-5.2
O=C(NC(=S)Nc1ccccc1N1CCOCC1)c1ccc(Br)cc1	nt	nt	1.3	13.8*	-1.0	3.5
O=C1c2nccnc2C(=O)N1c1ccc(F)cc1	0.6	0.6	1.2	10.5*	1.3	-0.8
COc1ccc(S(=O)(=O)Nc2ccc(S(=O)(=O)N3CCCC3)cc2)cc1	-0.8	0.2	0.1	-4.9	0.0	nt
Cn1c(=O)c2[nH]c(-c3ccccc3Cl)c(O)c2n(C)c1=O	10.7	7.1	3.0	22.4*	1.2	-4.6
O=C(O)CN(c1ccccc1F)S(=O)(=O)c1ccccc1	0.6	0.2	0.1	10.7*	1.0	-5.0
COc1cc(/C=N/NC(=S)NCCN2CCOCC2)ccc1O	-0.6	0.2	-0.4	12.3*	0.1	-11.3
